Assay results published in PMC8148061 (Acta Pharmaceutica Sinica. B, 2020).
“Also recorded” adds a separate entry of the source.

Legend:
Bcr-Abl^T315I = Bcr-Abl^T315I (Homo sapiens, UniProt P00519+P11274, T315I); assay: Western blot degradation study in Ba/F3 cells expressed Bcr-Abl^T315I; format: cell-based; settings: for DR against Ba/F3 Bcr-Abl^T315I (%) 100 nmol/L / DR against Ba/F3 Bcr-Abl^T315I (%) 300 nmol/L: 24 h treatment, Western blot
K562 = assay: Antiproliferation cell assay; format: cell-based, human; settings: Homo sapiens, K562, 72 h, read-out: Cellular inhibition IC50 K562
Procedure, shortened: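 K562 (ATCC) cells were grown in RPMI-1640 with 10% FBS, penicillin, streptomycin and 2 mmol/L glutamine at 37 °C in humidified CO2. Log-phase cells were seeded at ~3000/well, rested overnight, then exposed to test compound or vehicle for 72 h (10 mmol/L DMSO stocks). CCK-8 was read as OD450−OD650, with viability normalised to no-cell blank and vehicle wells. IC50 came from concentration–response curve fitting, mean ± SD.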

Ba/F3 Bcr-Abl^WT = assay: Antiproliferation cell assay; format: cell-based; settings: Mus musculus, BaF3, 72 h, read-out: Cellular inhibition IC50 Ba/F3 Bcr-Abl^WT
Ba/F3 Bcr-Abl^T315I = assay: Antiproliferation cell assay; format: cell-based; settings: Mus musculus, BaF3, 72 h, read-out: Cellular inhibition IC50 Ba/F3 Bcr-Abl^T315I
Bcr-Abl^WT = Bcr-Abl^WT (Homo sapiens, UniProt P00519+P11274); assay: Western blot degradation study in K562 cells; format: cell-based
[1] = biological target: Bcr-Abl^T315I / CRBN E3 ligase (UniProt P00519+P11274+Q8C7D2, T315I); assay: Co-immunoprecipitation in Ba/F3 Bcr-Abl^T315I cells; format: cell-based; settings: 24 h treatment
Procedure, shortened: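 After 24 h exposure to a range of test compound concentrations, cells were lysed on ice in RIPA with protease and phosphatase inhibitors. Protein was BCA-quantified and equalised; ~4/5 of each lysate went to IP and the rest served as input. Anti-c-Abl antibody was added overnight at 4 °C, then protein A+G agarose for 2 h at 4 °C. Beads were washed five times in RIPA without inhibitors, and complexes were immunoblotted for CRBN.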

[2] = Pharmacokinetics in mice, single i.p. injection; format: in vivo, ICR mice; settings: 20 mg/kg
[3] = system: Ba/F3 Bcr-Abl^T315I xenograft; assay: In vivo antitumor efficacy, Ba/F3 Bcr-Abl^T315I xenograft model; parameters: species or system CB17-SCID mice
Procedure, shortened: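 Ba/F3 Bcr-AblT315I cells in normal saline were implanted s.c. in the right flank of CB17-SCID mice (2 × 10^6 cells/0.1 mL). Mice were randomised at mean tumour volume 100–200 mm3 and dosed i.p. every two days at 10 or 20 mg/kg. Vehicle was 5% DMSO + 10% solutol + 85% saline. Body weight and tumour volume (L × W²/2) were recorded every two days. Terminal tumours were formalin-fixed, paraffin-sectioned and TUNEL-stained.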

SMILES	DR against Ba/F3 Bcr-Abl^T315I (%) 100 nmol/L (Bcr-Abl^T315I; 100 nmol/L) [%]	DR against Ba/F3 Bcr-Abl^T315I (%) 300 nmol/L (Bcr-Abl^T315I) [%]	IC50 (K562) [nM]	IC50 (Ba/F3 Bcr-Abl^WT) [nM]	IC50 (Ba/F3 Bcr-Abl^T315I) [nM]	improvement of DR compared with 7a (Bcr-Abl^T315I; DR at 300 nmol/L)	treatment time after which Bcr-Abl^T315I protein level was substantially reduced (Bcr-Abl^T315I; 100 nmol/L, time-course) [h]	Bcr-Abl^T315I degradation after preincubation with proteasome inhibitor MG132 (Bcr-Abl^T315I; 20 μmol/L MG132, then 7o 24 h at 100 and 300 nmol/L)	treatment time of maximum degradation (Bcr-Abl^T315I; Ba/F3 Bcr-Abl^T315I, time-course) [h]	treatment time after which Bcr-Abl^WT was substantially reduced in K562 cells (Bcr-Abl^WT; 100 nmol/L, time-course) [h]	mechanism of Bcr-Abl^T315I degradation (Co-IP) [1]	plasma concentration over time [2]	tumor growth inhibition (TGI) ([3]; 20 mg/kg, i.p., q2d, 10 consecutive days) [%]	body weight loss relative to the vehicle matched controls ([3]; 20 mg/kg, i.p., q2d, during the treatment) [%]	mortality ([3]; during the treatment)	tumor growth (in words) ([3]; i.p., once every two days)	apoptosis in xenograft tumor (TUNEL) ([3]; mouse, in vivo)	degradation potency relative to GZD824 (Bcr-Abl^T315I; DR at 300 nmol/L) [fold]	degradation on K562 cells expressing Bcr-Abl (Bcr-Abl^WT; 24 h treatment (data not shown))
Cc1ccc(C(=O)Nc2ccc(CN3CCN(CCCCC(=O)Nc4cccc5c4C(=O)N(C4CCC(=O)NC4=O)C5=O)CC3)c(C(F)(F)F)c2)cc1C#Cc1cnc2[nH]ncc2c1 (stereo not drawn) [7m, 3-((1H-Pyrazolo[3,4-b]pyridin-5-yl)ethynyl)-N-(4-((4-(5-((2-(2,6-dioxopiperidin-3-yl)-1,3-dioxoisoindolin-4-yl)amino)-5-oxopentyl)piperazin-1-yl)methyl)-3-(trifluoromethyl)phenyl)-4-methylbenzamide]	49.84	48.67	3 ± 1.2	4.3 ± 0.1	25 ± 10.4														
Cc1ccc(C(=O)Nc2ccc(CN3CCN(CCOCCOCCOCCC(=O)Nc4cccc5c4C(=O)N(C4CCC(=O)NC4=O)C5=O)CC3)c(C(F)(F)F)c2)cc1C#Cc1cnc2[nH]ncc2c1 (stereo not drawn) [compound 7h, 3-((1H-Pyrazolo[3,4-b]pyridin-5-yl)ethynyl)-N-(4-((4-(2-(2-(2-(3-((2-(2,6-dioxopiperidin-3-yl)-1,3-dioxoisoindolin-4-yl)amino)-3-oxopropoxy)ethoxy)ethoxy)ethyl)piperazin-1-yl)methyl)-3-(trifluoromethyl)phenyl)-4-methylbenzamide]	16.86	78.34	13.7 ± 9.3	10.6 ± 2.6	83.4 ± 31.6	about 2 fold													
Cc1ccc(C(=O)Nc2ccc(CN3CCN(CCOCCOCCC(=O)N[C@H](C(=O)C4C[C@H](O)C[C@H]4C(=O)NCc4ccc(-c5scnc5C)cc4)C(C)(C)C)CC3)c(C(F)(F)F)c2)cc1C#Cc1cnc2[nH]ncc2c1 (stereo partly drawn) [7d, 3-((1H-Pyrazolo[3,4-b]pyridin-5-yl)ethynyl)-N-(4-((4-(2-(2-(3-(((2S)-1-((2R,4S)-4-hydroxy-2-((4-(4-methylthiazol-5-yl)benzyl)carbamoyl)cyclopentyl)-3,3-dimethyl-1-oxobutan-2-yl)amino)-3-oxopropoxy)ethoxy)ethyl)piperazin-1-yl)methyl)-3-(trifluoromethyl)phenyl)-4-methylbenzamide]	−18.26	−10.51	31 ± 0.1	337 ± 6.1	981 ± 24.9														
Cc1ccc(C(=O)Nc2ccc(CN3CCN(CCC(=O)Nc4cccc5c4C(=O)N(C4CCC(=O)NC4=O)C5=O)CC3)c(C(F)(F)F)c2)cc1C#Cc1cnc2[nH]ncc2c1 (stereo not drawn) [7l, 3-((1H-Pyrazolo[3,4-b]pyridin-5-yl)ethynyl)-N-(4-((4-(3-((2-(2,6-dioxopiperidin-3-yl)-1,3-dioxoisoindolin-4-yl)amino)-3-oxopropyl)piperazin-1-yl)methyl)-3-(trifluoromethyl)phenyl)-4-methylbenzamide]	−30.35	37.19	2.1 ± 0.9	5.4 ± 0.8	65.8 ± 28.8														
Cc1ccc(C(=O)Nc2ccc(CN3CCN(CCOCCC(=O)Nc4cccc5c4C(=O)N(C4CCC(=O)NC4=O)C5=O)CC3)c(C(F)(F)F)c2)cc1C#Cc1cnc2[nH]ncc2c1 (stereo not drawn) [7g, 3-((1H-Pyrazolo[3,4-b]pyridin-5-yl)ethynyl)-N-(4-((4-(2-(3-((2-(2,6-dioxopiperidin-3-yl)-1,3-dioxoisoindolin-4-yl)amino)-3-oxopropoxy)ethyl)piperazin-1-yl)methyl)-3-(trifluoromethyl)phenyl)-4-methylbenzamide]	−11.43	28.39	3.5 ± 0.5	20.7 ± 2.4	67.5 ± 3.2														
Cc1ccc(C(=O)Nc2ccc(CN3CCN(CCOCCOCCOc4cccc5c4C(=O)N(C4CCC(=O)NC4=O)C5=O)CC3)c(C(F)(F)F)c2)cc1C#Cc1cnc2[nH]ncc2c1 (stereo not drawn) [7c, 3-((1H-Pyrazolo[3,4-b]pyridin-5-yl)ethynyl)-N-(4-((4-(2-(2-(2-((2-(2,6-dioxopiperidin-3-yl)-1,3-dioxoisoindolin-4-yl)oxy)ethoxy)ethoxy)ethyl)piperazin-1-yl)methyl)-3-(trifluoromethyl)phenyl)-4-methylbenzamide]	−15.62	9.98	3.2 ± 0.1	22.4 ± 10.2	212 ± 101														
Cc1ccc(C(=O)Nc2ccc(CN3CCN(CCCCCCC(=O)Nc4cccc5c4C(=O)N(C4CCC(=O)NC4=O)C5=O)CC3)c(C(F)(F)F)c2)cc1C#Cc1cnc2[nH]ncc2c1 (stereo not drawn) [compound 7o, 3-((1H-Pyrazolo[3,4-b]pyridin-5-yl)ethynyl)-N-(4-((4-(7-((2-(2,6-dioxopiperidin-3-yl)-1,3-dioxoisoindolin-4-yl)amino)-7-oxoheptyl)piperazin-1-yl)methyl)-3-(trifluoromethyl)phenyl)-4-methylbenzamide]	69.89	94.23	7.7 ± 1.8	4.2 ± 0.2	26.8 ± 9.7		6	successfully rescue	24	36	mediated by CRBN E3 ubiquitin pathway	high plasma concentrations maintained over 48 h	90.8	< 5	no mortality	substantial tumor regression; also recorded: suppresses the growth	induced apoptosis		
Cc1ccc(C(=O)Nc2ccc(CN3CCN(CCOCCOCCC(=O)Nc4cccc5c4C(=O)N(C4CCC(=O)NC4=O)C5=O)CC3)c(C(F)(F)F)c2)cc1C#Cc1cnc2[nH]ncc2c1 (stereo not drawn) [compound 7a, 3-((1H-Pyrazolo[3,4-b]pyridin-5-yl)ethynyl)-N-(4-((4-(2-(2-(3-((2-(2,6-dioxopiperidin-3-yl)-1,3-dioxoisoindolin-4-yl)amino)-3-oxopropoxy)ethoxy)ethyl)piperazin-1-yl)methyl)-3-(trifluoromethyl)phenyl)-4-methylbenzamide]	−15.35	39.01	7.9 ± 5.2	10 ± 2.1	83.2 ± 27.8													2	does not exhibit obvious degradation
